Experimental data published in ChEMBL document CHEMBL4024773, “The Magic of Crystal Structure-Based Inhibitor Optimization: Development of a Butyrylcholinesterase Inhibitor with Picomolar Affinity and in Vivo Activity” (J Med Chem, 2018).
Calls of active or inactive are those of the source. No cut-off for these calls is given here.

Assays:
Acetylcholinesterase = target: T1, Acetylcholinesterase (Mus musculus, UniProt P21836); experiment: Inhibition of mouse AChE using acetylthiocholine iodide as substrate preincubated for 300 secs followed by substrate addition measured for 1 min by Ellman's method
T1 sequence (P21836 whole entry): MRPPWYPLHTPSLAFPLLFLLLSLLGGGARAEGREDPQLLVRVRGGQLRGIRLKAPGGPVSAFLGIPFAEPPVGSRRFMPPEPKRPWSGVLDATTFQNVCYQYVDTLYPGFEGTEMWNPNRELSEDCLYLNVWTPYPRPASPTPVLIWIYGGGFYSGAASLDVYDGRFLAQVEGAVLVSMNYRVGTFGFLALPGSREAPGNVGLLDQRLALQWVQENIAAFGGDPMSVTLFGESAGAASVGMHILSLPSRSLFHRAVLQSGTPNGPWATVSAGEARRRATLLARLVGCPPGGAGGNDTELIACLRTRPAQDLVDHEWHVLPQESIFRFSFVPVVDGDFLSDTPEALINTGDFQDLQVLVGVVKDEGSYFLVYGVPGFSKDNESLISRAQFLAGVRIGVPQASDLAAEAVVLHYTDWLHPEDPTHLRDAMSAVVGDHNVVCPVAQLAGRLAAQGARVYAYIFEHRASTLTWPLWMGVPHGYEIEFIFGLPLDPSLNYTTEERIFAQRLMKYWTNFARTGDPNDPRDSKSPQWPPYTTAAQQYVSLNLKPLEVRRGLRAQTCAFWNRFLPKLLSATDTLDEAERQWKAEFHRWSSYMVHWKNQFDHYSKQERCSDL
Outline: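 Inhibition of murine AChE measured by the Ellman method with acetylthiocholine iodide as substrate. IC50 determined only where inhibition reached at least 50% at 10 µM. Otherwise recorded as IC50 >10 µM.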

Cholinesterase [1] = target: T2, Cholinesterase (Homo sapiens, UniProt P06276); experiment: Inhibition of recombinant human BChE using butyrylthiocholine iodide as substrate preincubated for 300 secs followed by substrate addition measured for 1 min by Ellman's method
Cholinesterase [2] = target: T2, Cholinesterase; experiment: Competitive inhibition of recombinant human BChE using butyrylthiocholine iodide as substrate at pH 8 by stopped flow assay
[3] = Apparent permeability across apical to basolateral side in human Caco2 cells at 100 uM after 20 mins by fluorescein dye based HPLC-UV analysis; format: ADME, cell-based; conditions: Caco-2
Outline: (§1)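 Caco-2 permeability (Papp) was measured bidirectionally, absorptive apical-to-basolateral and eliminatory basolateral-to-apical. The efflux ratio was calculated as Papp(B–A)/Papp(A–B).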

[4] = Efflux ratio of apparent permeability from basolateral to apical side over apical to basolateral side in human Caco2 cells; format: ADME, cell-based; conditions: Caco-2
[5] = Apparent permeability across basolateral to apical side in human Caco2 cells at 100 uM after 20 mins by fluorescein dye based HPLC-UV analysis; format: ADME, cell-based; conditions: Caco-2; outline: as §1
Mus musculus [6] = experiment: Reversal of scopolamine-induced hyperlocomotion in C57BL/6J mouse assessed as speed of swimming at 10 mg/kg, ip administered 60 mins prior to test post scopolamine challenge measured on day 7 by Morris water maze test (reference value: 0.20 meter/s); format: functional
[7] = target: Butyrylcholinesterase (Rattus norvegicus) (UniProt Q9JKC1); conditions: 300 uM
Mus musculus [8] = experiment: Reversal of scopolamine-induced memory loss in C57BL/6J mouse assessed as decrease in escape latency time at 10 mg/kg, ip administered 60 mins prior to test post scopolamine-challenge measured on day 7 by Morris water maze test; format: functional, organism-based
Mus musculus [9] = experiment: Reversal of scopolamine-induced memory impairment in C57BL/6J mouse assessed as decrease in traveled distance to reach the escape platform at 10 mg/kg, ip administered 60 mins prior to test post scopolamine challenge measured on day 7 by Morris water maze test; format: functional, organism-based
[10] = human, hepatocytes, 2 h
[11] = Drug uptake in Wistar Han rat plasma at 10 mg/kg, ip after 1 hr by LC-MS/MS analysis; format: ADME, organism-based
Cholinesterase [12] = target: T2, Cholinesterase; conditions: 5 to 10 nM
[13] = Ratio of drug level in brain to plasma in Wistar Han rat at 10 mg/kg, ip after 1 hr by LC-MS/MS analysis; format: ADME, organism-based; conditions: read-out: BPR
Outline: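 Rats received a single intraperitoneal injection of 10 mg/kg. Brain tissue (µg/kg) and blood plasma (µg/L) concentrations were measured 1 h later and reported as mean ±SEM. The brain-to-plasma ratio was calculated from these concentrations.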

[14] = Half life in cryopreserved human hepatocytes at 1 uM after 120 mins by HPLC-MS/MS analysis; format: ADME, cell-based, Hepatocyte
Outline: (§2)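 Flurazepam, naloxone and propranolol, which are high-extraction […] references, served as positive controls.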

[15] = Protein binding in human plasma at 10 uM after 4 hrs by HPLC-MS/MS analysis; format: ADME, cell-free; conditions: read-out: PPB (converted)
in vitro [16] = conditions: human, SH-SY5Y cells
[17] = Half life in human plasma at 1 uM by HPLC-MS/MS analysis; format: ADME, cell-free
[18] = Apparent intrinsic clearance in cryopreserved human hepatocytes assessed per million cells at 1 uM after 120 mins by HPLC-MS/MS analysis; format: ADME, cell-based, Hepatocyte; conditions: 2 h; outline: as §2
in vitro [19] = conditions: human, HepG2 cells
[20] = Stability of the compound in human plasma assessed as compound remaining at 1 uM after 120 mins by HPLC-MS/MS analysis; format: ADME, cell-free; conditions: read-out: Stability
Brain = conditions: rat, in vivo, ip, 10 mg/kg, 1 h
Mus musculus [21] = experiment: Toxicity in Albino Swiss CD-1 mouse assessed as reduction in locomotor activity by measuring number of light beam crossings at 30 mg/kg, ip measured at 24 to 30 mins post dose; format: organism-based; conditions: in vivo
Outline: (§3)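 Mice were given 30 mg/kg intraperitoneally, the same dose used in the Morris water-maze task. Safety was assessed with a locomotor activity test monitored over time, rotarod at 6, 18 and 24 rpm, and observation for acute cholinergic adverse signs.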

Mus musculus [22] = experiment: Reversal of scopolamine-induced hyperlocomotion in C57BL/6J mouse assessed as speed of swimming at 30 mg/kg, ip administered 60 mins prior to test post scopolamine challenge measured on day 7 by Morris water maze test (reference value: 0.20 meter/s); format: functional
[23] = Drug metabolism in cryopreserved human hepatocytes assessed as (+/-)-N-((1-(2,3-Dihydro-1H-inden-2-yl)piperidin-3-yl)methyl)-N-(2-(methylamino)ethyl)-2-naphthamide dihydrochloride formation at 1 uM after 120 mins by HPLC-MS/MS analysis; format: ADME, cell-based, Hepatocyte; conditions: 2 h; outline: as §2
Mus musculus [24] = experiment: Toxicity in Albino Swiss CD-1 mouse assessed as acute adverse cholinergic effects at 30 mg/kg, ip; format: organism-based; conditions: in vivo; outline: as §3
Mus musculus [25] = experiment: Toxicity in Albino Swiss CD-1 mouse assessed as motor impairment at 30 mg/kg, ip using rod revolving at 6, 18, or 24 rpm after 60 mins by rotarod test; format: organism-based; conditions: in vivo, 1 h
Outline: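 Rotarod test in mice given 30 mg/kg intraperitoneally, the dose used in the water maze tests. Motor performance recorded at rod speeds of 6, 18 and 24 rpm.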

[26] = Drug level in cryopreserved human hepatocytes treated with HCl salt of (+/-)-N-((1-(2,3-Dihydro-1H-inden-2-yl)piperidin-3-yl)methyl)-N-(2-(dimethylamino)ethyl)-2-naphthamide Dichloride at 1 uM after 120 mins by HPLC-MS/MS analysis; format: ADME, cell-based, Hepatocyte; conditions: 2 h; outline: as §2

T2 sequence (P06276 whole entry): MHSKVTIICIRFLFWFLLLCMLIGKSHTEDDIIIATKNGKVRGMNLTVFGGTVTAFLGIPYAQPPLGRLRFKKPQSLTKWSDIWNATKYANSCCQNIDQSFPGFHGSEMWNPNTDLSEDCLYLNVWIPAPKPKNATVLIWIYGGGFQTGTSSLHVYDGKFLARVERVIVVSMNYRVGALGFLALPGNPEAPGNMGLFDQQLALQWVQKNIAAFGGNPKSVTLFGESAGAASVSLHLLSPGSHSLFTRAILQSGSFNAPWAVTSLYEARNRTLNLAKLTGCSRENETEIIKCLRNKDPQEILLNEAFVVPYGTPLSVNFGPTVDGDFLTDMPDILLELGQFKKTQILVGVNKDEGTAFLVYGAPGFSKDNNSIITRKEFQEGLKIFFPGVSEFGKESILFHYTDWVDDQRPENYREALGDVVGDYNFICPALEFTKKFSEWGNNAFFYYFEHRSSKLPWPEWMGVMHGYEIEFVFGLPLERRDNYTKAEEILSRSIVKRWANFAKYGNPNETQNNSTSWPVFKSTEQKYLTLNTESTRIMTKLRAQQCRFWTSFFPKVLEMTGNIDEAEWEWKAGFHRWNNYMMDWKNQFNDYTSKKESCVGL
Chain of Butyrylcholinesterase (Rattus norvegicus) (Q9JKC1 as listed by the source): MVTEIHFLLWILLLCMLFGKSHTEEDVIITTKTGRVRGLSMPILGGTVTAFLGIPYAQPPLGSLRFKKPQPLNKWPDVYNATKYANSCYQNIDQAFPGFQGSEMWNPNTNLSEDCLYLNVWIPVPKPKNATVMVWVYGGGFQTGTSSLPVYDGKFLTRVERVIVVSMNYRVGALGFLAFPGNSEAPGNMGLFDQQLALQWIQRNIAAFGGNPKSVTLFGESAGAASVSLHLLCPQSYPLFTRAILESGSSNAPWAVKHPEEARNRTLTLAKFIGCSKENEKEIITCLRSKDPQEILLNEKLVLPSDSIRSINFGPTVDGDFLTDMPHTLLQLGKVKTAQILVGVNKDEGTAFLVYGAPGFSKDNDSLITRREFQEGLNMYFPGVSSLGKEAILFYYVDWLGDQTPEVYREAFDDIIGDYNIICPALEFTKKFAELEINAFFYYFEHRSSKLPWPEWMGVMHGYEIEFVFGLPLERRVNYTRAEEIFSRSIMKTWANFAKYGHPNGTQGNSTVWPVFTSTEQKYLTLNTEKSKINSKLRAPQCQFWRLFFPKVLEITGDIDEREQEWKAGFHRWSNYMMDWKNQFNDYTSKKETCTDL

Work on `O=C(NCC1CCCN(Cc2ccccc2)C1)c1ccc2ccccc2c1` (racemic) yielded an IC50 (Acetylcholinesterase) greater than 10000 nM and an IC50 (Cholinesterase [1]) of 1440 nM.
For `c1ccc2c(NCCCCCCCNc3c4c(nc5ccccc35)CCCC4)c3c(nc2c1)CCCC3`, the Ki (Cholinesterase [2]) was 0.163 nM.
For `COC(=O)c1ccccc1-c1c2ccc(=N)cc-2oc2cc(N)ccc12.Cl` [RHODAMINE123], the Papp A→B at 20 min, 100 µM [3] was 1.1 ×10⁻⁶ cm/s, the efflux ratio [4] was 7.3 and the Papp B→A at 20 min, 100 µM [5] was 7.7 ×10⁻⁶ cm/s.
Molecule `COCCCN(CC1CCCN(C2Cc3ccccc3C2)C1)C(=O)c1ccc2ccccc2c1` (racemic) has an IC50 (Acetylcholinesterase) greater than 10000 nM and an IC50 (Cholinesterase [1]) of 38.2 nM.
In the case of `COc1cc2c(cc1OC)C(=O)C(CC1CCN(Cc3ccccc3)CC1)C2.Cl` (configuration not stated) [DONEPEZIL HYDROCHLORIDE], the Activity (Mus musculus [6]) is reported as 0.15 meter/s.
In the case of `COCCN(CC1CCCN(Cc2ccccc2)C1)S(=O)(=O)c1ccc2ccccc2c1` (configuration not stated), the IC50 (Acetylcholinesterase) is reported as greater than 10000 nM and the inhibition [7] is reported as “Active”.
With `COc1cc2c(cc1OC)C(=O)C(CC1CCN(Cc3ccccc3)CC1)C2` (configuration not stated) the Activity (Mus musculus [8]) was “Active” and the Activity (Mus musculus [9]) was “Active”.
For `O=c1cc(C(F)(F)F)c2ccc(O)cc2o1`, the Stability [10] was “Unstable”.
Molecule `COc1cc2c(cc1OC)C(=O)C(CC1CCN(Cc3ccccc3)CC1)C2` (configuration not stated) [DONEPEZIL] has a concentration at 1 h [11] of 2 to 300 ng/mL.
`COCCN(CC1CCN(Cc2ccccc2)CC1)C(=O)c1ccc2ccccc2c1` gave an IC50 (Acetylcholinesterase) greater than 10000 nM and an IC50 (Cholinesterase [1]) of 702 nM.
For `COCCN(CC1CCCN(C2Cc3ccccc3C2)C1)C(=O)c1ccc2ccccc2c1` (single isomer, unassigned; (+)), the deltaG (Cholinesterase [12]) was -11.9 kcal/mol.
Work on `CN(C)CCN(CC1CCCN(C2Cc3ccccc3C2)C1)C(=O)c1ccc2ccccc2c1` (racemic) yielded an IC50 (Acetylcholinesterase) greater than 10000 nM.
For `CCN(CC)CCN1C(=O)CN=C(c2ccccc2F)c2cc(Cl)ccc21` [FLURAZEPAM], the Stability [10] was “Unstable”.
For `COCCN(CC1CCCN(Cc2ccccc2)C1)C(=O)c1ccc2ccccc2c1` (racemic), the IC50 (Acetylcholinesterase) was greater than 10000 nM and the IC50 (Cholinesterase [1]) was 230 nM.
For `O=C(NCC1CCCN(C2Cc3ccccc3C2)C1)c1cccc2ccccc12` (racemic), the IC50 (Acetylcholinesterase) was greater than 10000 nM and the IC50 (Cholinesterase [1]) was 67 nM.
Work on `CN(C)CCN(CC1CCCN(C2Cc3ccccc3C2)C1)C(=O)c1ccc2ccccc2c1.Cl` (racemic) yielded a Kp at 1 h [13] of 1.47, a half-life at 1 µM [14] greater than 2 h and a fraction unbound at 4 h, 10 µM [15] of 0.07. For the same molecule, the CC50 at 48 h (in vitro [16]) was 6630 nM, the half-life at 1 µM [17] was greater than 2 h and the “CLH(app)” value [18] was less than 8.2 µL/min. It also gave a CC50 at 24 h (in vitro [19]) of 33900 nM, a remaining at 2 h, 1 µM [20] of 76% and a Papp A→B at 20 min, 100 µM [3] of 28 ×10⁻⁶ cm/s. The Drug uptake (Brain) was 248 µg/kg, the Activity (Mus musculus [21]) was “Toxic” and the Activity (Mus musculus [22]) was 0.18 meter/s. The Drug metabolism [23] was “Metabolite_Detected”, the Activity (Mus musculus [24]) was “Non-Toxic” and the Activity (Mus musculus [25]) was “Non-Toxic”. For the same molecule, the Papp B→A at 20 min, 100 µM [5] was 46.1 ×10⁻⁶ cm/s and the concentration at 1 h [11] was 169 ng/mL.
In the case of `COCCN(CC1CCCN(C2Cc3ccccc3C2)C1)C(=O)c1ccc2cc(Br)ccc2c1` (racemic), the IC50 (Acetylcholinesterase) is reported as greater than 10000 nM and the IC50 (Cholinesterase [1]) is reported as 410 nM.
With `CNCCN(CC1CCCN(C2Cc3ccccc3C2)C1)C(=O)c1ccc2ccccc2c1.Cl.Cl` (racemic) the Drug metabolism [26] was “Metabolite_Detected” and the IC50 (Cholinesterase [1]) was 18 nM.
Work on `O=C(NCC1CCCN(Cc2nc3ccccc3s2)C1)c1ccc2ccccc2c1` (racemic) yielded an IC50 (Acetylcholinesterase) greater than 10000 nM and an IC50 (Cholinesterase [1]) of 632 nM.
